Measurements: ChEMBL document CHEMBL2040828 (J Med Chem, 2012)

What was measured:
[1] = Irreversible inhibition of hepatitis C virus NS5B polymerase; set-up: species or system Hepacivirus hominis
Hepatitis C virus = experiment: Antiviral activity against HCV by cell based replicon assay; format: functional, organism-based, Hepacivirus hominis
[2] = AUC in rat at 10 mg/kg, po; format: ADME, organism-based; set-up: dose 10 mg/kg, route oral; settings: plasma
How it was run: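 Single-dose pharmacokinetics: rats were dosed at 10 mg/kg, and monkeys and dogs at 3 mg/kg. Oral AUC, clearance, half-life and bioavailability were determined. All doses were given in 0.4% MC vehicle.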

SMILES | IC50 [1] | EC50 (Hepatitis C virus) | AUC [2]
CCc1ccc2c(c1)c(-c1ccc[nH]c1=O)c(C(=O)NS(=O)(=O)C1CC1)n2Cc1cc(S(C)(=O)=O)c(C#N)cc1F | 3 nM | 3 nM | 
Cc1ccc2c(c1)c(-c1ccc(C)[nH]c1=O)c(C(=O)NS(C)(=O)=O)n2Cc1cc([N+](=O)[O-])ccc1F | 6 nM | 8 nM | 
Cc1ccc2c(c1)c(-c1ccc[nH]c1=O)c(C(=O)NS(=O)(=O)N(C)C)n2Cc1cc([N+](=O)[O-])ccc1F | 5 nM | 0.5 nM | 
Cc1ccc2c(c1)c(-c1ccc(C)[nH]c1=O)c(C(=O)O)n2Cc1cc([N+](=O)[O-])ccc1F | 13 nM | 30 nM | 
Cc1ccc2c(c1)c(-c1ccc[nH]c1=O)c(C(=O)NS(=O)(=O)C1CC1)n2Cc1c(F)c(F)cc(C(N)=O)c1F | 14 nM | 3300 nM | 
Cc1ccc2c(c1)c(-c1ccc[nH]c1=O)c(C(=O)N[S+]([O-])C(C)C)n2Cc1cc([N+](=O)[O-])ccc1F (centres undefined) | 7 nM | 2 nM | 
Cc1ccc2c(c1)c(-c1ccc[nH]c1=O)c(C(=O)O)n2Cc1cc([N+](=O)[O-])ccc1F | 3 nM | 1 nM | 0.14 µM·h
Cc1ccc2c(c1)c(-c1ccc[nH]c1=O)c(C(=O)NS(=O)(=O)C(C)C)n2Cc1cc([N+](=O)[O-])ccc1F | 4 nM | 3 nM | 

More lines, now with the values ahead:

IC50 [1] | EC50 (Hepatitis C virus) | AUC [2] | SMILES
4 nM | 380 nM |  | Cc1ccc2c(c1)c(-c1ccc[nH]c1=O)c(C(=O)NS(=O)(=O)C1CC1)n2Cc1cccc(C)c1F
3 nM | 5 nM |  | Cc1ccc2c(c1)c(-c1ccc[nH]c1=O)c(C(=O)NS(=O)(=O)C1CC1)n2Cc1cc(S(C)(=O)=O)cc(C#N)c1F
6 nM | 1 nM | 0.01 µM·h | Cc1ccc2c(c1)c(-c1ccc[nH]c1=O)c(C(=O)NS(=O)(=O)C1CC1)n2Cc1cc([N+](=O)[O-])ccc1F
7 nM | 16 nM |  | Cc1ccc2c(c1)c(-c1ccc[nH]c1=O)c(C(=O)NS(=O)(=O)C1CC1)n2Cc1cc([N+](=O)[O-])ccc1Cl
6 nM | 5 nM | 0.3 µM·h | O=C(NS(=O)(=O)C1CC1)c1c(-c2ccc[nH]c2=O)c2cc(Cl)ccc2n1Cc1cc([N+](=O)[O-])ccc1F
5 nM | 6 nM |  | O=C(NS(=O)(=O)C1CC1)c1c(-c2ccc[nH]c2=O)c2cc(F)ccc2n1Cc1cc([N+](=O)[O-])ccc1F
6 nM | 10 nM |  | CC(C)(C)c1ccc2c(c1)c(-c1ccc[nH]c1=O)c(C(=O)NS(=O)(=O)C1CC1)n2Cc1cc([N+](=O)[O-])ccc1F
5 nM | 50 nM |  | Cc1ccc2c(c1)c(-c1ccc[nH]c1=O)c(C(=O)NS(=O)(=O)C1CC1)n2Cc1ccccc1F
6 nM | 500 nM |  | Cc1ccc2c(c1)c(-c1ccc[nH]c1=O)c(C(=O)NS(=O)(=O)C1CC1)n2Cc1ccnc(N)c1
46 nM | 900 nM |  | Cc1ccc2c(c1)c(-c1ccc[nH]c1=O)c(C(=O)NS(=O)(=O)C1CC1)n2Cc1cc(S(=O)(=O)C(F)(F)F)ccc1Cl
